# Screening results deposited in PubChem by Sanford-Burnham Center for Chemical Genomics.
# This is a sample that favours compounds with a hit; in the whole collection about 3.9% have one here.
# tim23-1 inh: inhibits growth of tim23-1 mutant yeast; S. cerevisiae tim23-1 growth, BacTiter-Glo luminescence, 24 h; inhibition, % at 20 µM; actives 1.3% (n = 330,000); AID 463212;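 active = growth inhibition of the mutant yeast at or above 50%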;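 note: temperature-sensitive mutant grown at 25 °C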
# TIM10 inh: TIM10 yeast growth inhibition. S. cerevisiae TIM10 strain growth, BacTiter-Glo luminescence, 24 h. inhibition, % at 10 µM. actives 1.4% (n = 330,000);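 active = inhibition of 40% or more at the single tested concentration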;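 note: wild-type TIM10 isogenic control strain grown at permissive 25 °C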
# UPR CHOP act: apoptotic UPR (CHOP) activation; activation, % at 10 µM; CHO-CHOP luciferase reporter, luminescence; percent of tunicamycin response over DMSO baseline; actives 0.34% (n = 330,000);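 active = at 10 µM dose, activation of 40% or more, normalized to positive control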
#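 assay system = CHO CHOP reporter cells | amount = 500 CHO-CHOP cells per well | buffer or medium = F12 with 10% FBS | incubation = 16-18 h cell attachment, then 6 h compound exposure, 37 °C | detection = luminescence read with Steady-Glo | read-out = percent activation relative to tunicamycin control | controls = tunicamycin high control, DMSO low control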
# XBP1 UPR activ: adaptive UPR (XBP1) activation. CHO-XBP1 luciferase reporter, IRE1-XBP1 UPR activation, luminescence; percent of tunicamycin response, DMSO as zero. activation, % at 20 µM. actives 0.33% (n = 330,000);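 active = versus positive control, 20 µM dose yields 30% or more activation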
#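 Assay system: CHO-XBP1 luciferase reporter cells; Schedule: 6 h treatment, 37 °C; Detection: glow luminescence from Steady-Glo reagent; Benchmarks: high control tunicamycin 10 µg/mL final, low control DMSO vehicle only.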
# tim10-1 inh: tim10-1 yeast growth inhibition; actives 2.2% (n = 330,000); inhibition, % at 20 µM; S. cerevisiae tim10-1 ts strain growth, BacTiter-Glo, 24 h; AID 463190;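 active = inhibition of at least 40%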;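 note: mutant grown at 25 °C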
# tim10-1 confirm: confirmation of tim10-1 mutant yeast growth inhibitors | inhibition, % at 20 µM | actives 56% (n = 7,400) | shares compounds with tim10-1 inh | AID 463213 | S. cerevisiae tim10-1 ts strain growth, BacTiter-Glo, 24 h;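 active = inhibition of yeast growth at or above a set limit in either of two repeat tests at 20 µM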;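 note: tim10-1 mutant grown at permissive 25 °C to find synthetic lethal compounds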
# tim10 confirm: TIM10 yeast growth inhibition, confirmed; shares compounds with TIM10 inh; S. cerevisiae tim10 strain growth, BacTiter-Glo luminescence, 24 h; inhibition, % at 10 µM; actives 63% (n = 4,600);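 active = inhibition of yeast growth at or above a set limit in either of two replicates at 10 µM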; note: this counterscreen used the strain with wild-type TIM10
# tim23-1 confirm: tim23-1 yeast growth inhibition, confirmed; shares compounds with tim23-1 inh; S. cerevisiae tim23-1 growth, BacTiter-Glo luminescence, 24 h; inhibition, % at 20 µM; actives 83% (n = 4,400);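 active = inhibition above about 39% in either of two replicate wells at 20 µM, limit read from the data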;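 note: temperature-sensitive tim23-1 mutant grown at 25 °C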
# Numbers stand for hits; n = inactive; x = no result given; + = active, no number.
SMILES,tim23-1 inh,TIM10 inh,UPR CHOP act,XBP1 UPR activ,tim10-1 inh,tim10 confirm,others
CCc1nnc(NC(=O)CN2C(=O)N(C)C3(CCCCC3)C2=O)s1,n,n,n,n,n,x,
O=C(Nc1cccc(-c2csc(Nc3ccccc3)n2)c1)c1ccccc1,53.8,47.9,n,n,n,44.0,tim23-1 confirm=45.5
O=C(O)c1ccc(COc2ccccc2Cl)cc1,n,n,n,n,n,x,
O=C(N/N=C/c1coc2ccc(Cl)cc2c1=O)c1ccc(O)cc1,84,n,n,n,49,x,tim10-1 confirm=n;tim23-1 confirm=49
Oc1c(Br)cc(Br)cc1C=Nc1ccc2[nH]ncc2c1,86.2,n,n,n,46.5,x,tim10-1 confirm=55.9;tim23-1 confirm=79.5
O=C(COc1ccc(Cl)cc1Cl)Nc1ccccn1,58,n,n,n,47,x,tim10-1 confirm=49;tim23-1 confirm=47
CC12CCC(C(=O)N(CSC(=S)N/N=C\c3ccccc3Cl)C1=O)C2(C)C (centres undefined),59,57,n,n,41,n,tim10-1 confirm=n;tim23-1 confirm=41
Cc1cc(OC(=O)c2cccc(Cl)c2)c([N+](=O)[O-])c(=O)[nH]1,n,n,n,n,n,x,
O=C(NCCc1ccc(Cl)cc1Cl)C1=CC=CN2CCS(=O)(=O)N=C12,n,n,n,n,n,x,
CCOC(=O)C(C(=O)OCC)C(C(=O)OCC)N1CCOCC1 (centres undefined),57,68,n,n,63,71,tim10-1 confirm=60;tim23-1 confirm=59
O=C(N/N=C/c1cc(Br)cs1)c1ccccc1[N+](=O)[O-],n,n,n,n,n,x,
CCOC(=O)c1sc(=NC(=O)c2ccc(Cl)s2)n(C)c1C,n,n,n,n,n,x,
COc1cc(/C=N/N2CCN(Cc3ccccc3)CC2)cc(OC)c1OC(C)=O,n,n,n,n,n,x,
Cc1cccc(N2C(=O)/C(=C\c3ccc(OC(F)F)cc3)c3ccccc3C2=O)c1,68,n,n,n,51,x,tim10-1 confirm=n;tim23-1 confirm=58
O=C(NC(=S)N(Cc1ccccc1)Cc1ccccc1)c1ccccc1F,n,59,n,n,50,44,tim10-1 confirm=38
CCC(CC)c1nnc(NC(=O)C2COc3ccccc3O2)s1 (centres undefined),50,n,n,n,47,x,tim10-1 confirm=46;tim23-1 confirm=53
CN(C)CCCN(C(=O)c1ccc(Br)s1)c1nc2cc3c(cc2s1)OCCO3,n,56,n,n,64,47,tim10-1 confirm=60
Cn1cccc1/C=N/n1c(-c2ccc(C(C)(C)C)cc2)n[nH]c1=S,54,n,n,n,44,x,tim10-1 confirm=n;tim23-1 confirm=49
CCOc1cc(S(=O)(=O)Nc2ccccc2CC)ccc1Cl,n,n,n,n,n,x,
Cc1ccccc1N=Cc1c(O)n(-c2nccs2)c(=O)c2ccccc12,59,47,n,n,48,46,tim10-1 confirm=47;tim23-1 confirm=56
CC1=NN(c2nc3ccccc3[nH]2)C(=O)/C1=C/N(C)C,59,n,n,n,59,x,tim10-1 confirm=+;tim23-1 confirm=59
O=C1C2C(c3ccccc3)CC=CC2[C@H](c2ccc(C(F)(F)F)cc2)N1Cc1ccccc1 (some centres undefined),65,75,n,n,66,44,tim10-1 confirm=52;tim23-1 confirm=66
N#C/C(=C\c1cn[nH]c1-c1ccc(Cl)cc1)C(=O)NC1CC1,n,n,n,n,n,x,
Cc1ccc(C(=O)NCc2ccc(F)cc2)cc1NC1=NC2CS(=O)(=O)CC2S1 (centres undefined),n,n,n,n,n,x,
CC(C)NC(=O)c1ccc(-c2ccccc2C(F)(F)F)o1,n,n,n,n,n,x,
SMILES,tim23-1 inh,TIM10 inh,UPR CHOP act,XBP1 UPR activ,tim10-1 inh,tim10 confirm,others
COc1ccc(CNC(=O)CCSCc2cccc(F)c2)cc1,n,n,n,n,n,x,
COc1ccc(C(=O)NC(=S)N(Cc2ccccc2)Cc2ccccc2)cc1,n,48,n,n,47,39,tim10-1 confirm=35
CCOc1cc(/C=C/C(=O)c2ccc(C)cc2)ccc1OCC(=O)N(C)C,n,45,n,n,50,n,tim10-1 confirm=35
Cc1nc(SCC(=O)O)c2oc3ccccc3c2n1,n,n,n,n,n,x,
N/C(=N\OC(=O)/C=C/c1ccccc1)c1ccncc1,n,n,n,n,n,x,
O=C(CSc1ccccc1)N1CCN(C(=O)c2ccco2)CC1,n,n,n,n,n,x,
COc1ccc(C(=O)NC(C)c2cccnc2)cc1S(=O)(=O)N(C)Cc1ccccc1 (centres undefined),n,n,n,n,n,x,
CN(C1CCCCC1)S(=O)(=O)c1cc2c(cc1Cl)NC(=O)CO2,51,n,n,n,47,x,tim10-1 confirm=n;tim23-1 confirm=n
CCOC(=O)c1cc(S(=O)(=O)N2CCCC2)cn1C,n,n,n,n,n,x,
COc1cccc(/C=C2\C(=O)N(c3cccc(C)c3)C(=O)c3ccccc32)c1,75,41,n,n,43,46,tim10-1 confirm=46;tim23-1 confirm=68
O=C(Nc1cccc(Cl)c1)c1ccccc1,62.0,57.8,n,n,n,57.4,tim23-1 confirm=76.1
COc1ccc(Nc2nc(Nc3ccc(OC)cc3)nc(SC3=NCCS3)n2)cc1,n,n,n,n,n,x,tim10-1 confirm=n
COc1ccc(OCC(=O)c2c[nH]c3ccccc23)cc1,n,n,n,n,n,x,
CCOC(=O)c1cccc(NC(=O)c2cccs2)c1,57.1,64.7,n,n,n,56.6,tim23-1 confirm=80.2
COc1ccc(C(=O)N/N=C\c2coc3ccc(Cl)cc3c2=O)cc1,84,n,n,n,44,x,tim10-1 confirm=n;tim23-1 confirm=75
Cc1ccc(-c2ccnc3c(Br)c(C)nn23)cc1,57.8,n,n,n,41.0,x,tim10-1 confirm=n;tim23-1 confirm=39.1
CCOc1ccc(-n2c(SCc3nc(-c4ccc(C)cc4)no3)nnc2-c2ccncc2)cc1,n,n,n,n,n,x,
O=C(c1ccc(Cl)cc1)C1CCN(Cc2ccccc2)CC1,n,n,n,n,n,x,
COc1ccc(OCc2cc(C(=O)N(C)C(C)c3ccon3)no2)c(Cl)c1 (centres undefined),n,n,n,n,n,x,
COc1ccc(-c2cc3ccc(OC(C)C(=O)O)cc3oc2=O)cc1 (centres undefined),n,n,n,n,n,x,
C=CCN(c1ccccc1)S(=O)(=O)c1cccc(C(=O)NCc2ccco2)c1,n,n,n,n,n,x,
Cc1cccc(NC(=O)c2cc3ccccc3oc2=O)c1,n,n,n,n,n,x,
O=S(=O)(NCCSCc1ccc(Cl)c(Cl)c1)c1ccc2c(c1)OCCO2,54.8,52.5,n,n,46.7,35.6,tim10-1 confirm=33.1;tim23-1 confirm=49.3
C/C(=N\Nc1nc(C)cc(-c2ccccc2)n1)c1ccc(C)o1,52,45,n,n,49,n,tim10-1 confirm=32;tim23-1 confirm=49
O=c1[nH][nH]c(-c2ccccc2O)c1C(C[N+](=O)[O-])c1ccc(Br)cc1 (centres undefined),62,53,n,n,52,n,tim10-1 confirm=44;tim23-1 confirm=65
